What is called IC50 is the concentration at which inhibition is half-maximal.

What all share (format): tissue-based
Experiment [1] addresses Mu-type opioid receptor (Rattus norvegicus, UniProt P33535). Nature of the experiment: Inhibition of binding of radioligand [3H]CTOP to Opioid receptor mu 1 in rat brain. The essentials: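 Rat whole brain (less cerebellum) membranes, preincubated 30 min at 25 °C to strip endogenous peptides. Displacement of 0.5 nM [3H]CTOP in 50 mM Tris-HCl pH 7.4 containing BSA, bestatin, bacitracin, captopril and toluenesulfonyl fluoride; 10 concentrations over an 800-fold range; 3 h at 25 °C; filtration.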

For experiment [2], the target named is Delta-type opioid receptor (Rattus norvegicus, UniProt P33533). Briefly: Inhibition of binding of radioligand [3H][p-Cl-phe]-DPDPE to Opioid receptor delta 1 in rat brain.
Delta-type opioid receptor (Rattus norvegicus, UniProt P33533), sequence (P33533 whole entry): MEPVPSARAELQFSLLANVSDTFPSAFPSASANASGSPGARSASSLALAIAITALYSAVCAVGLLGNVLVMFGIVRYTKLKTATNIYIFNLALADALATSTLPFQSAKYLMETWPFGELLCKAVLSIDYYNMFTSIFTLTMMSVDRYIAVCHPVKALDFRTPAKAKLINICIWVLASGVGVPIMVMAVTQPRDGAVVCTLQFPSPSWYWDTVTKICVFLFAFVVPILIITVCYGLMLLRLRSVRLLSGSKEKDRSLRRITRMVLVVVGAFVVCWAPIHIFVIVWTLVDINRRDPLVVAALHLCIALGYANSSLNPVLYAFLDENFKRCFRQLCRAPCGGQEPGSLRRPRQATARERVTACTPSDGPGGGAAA
For experiment [3], the target named is Delta-type opioid receptor (Mus musculus, UniProt P32300). Nature of the experiment: Inhibitory potency against Opioid receptor delta 1 was determined in electrically induced smooth muscle contractions of mouse vas deferens (MVD). The essentials:
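Vas deferens from male ICR mice (25–40 g), in Mg-free oxygenated Krebs at 37 °C under 0.5 g tension. Transmural stimulation at 0.1 Hz, 2.0-ms pulses, supramaximal voltage. […] IC50 from Hill fit of mean data from at least four tissues.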

The target in experiment [4] is Mu-type opioid receptor. Briefly: Inhibitory potency against Opioid receptor mu 1 was determined in electrically induced strips of guinea pig ileum (GPI). The method in brief:
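Ileum longitudinal muscle–myenteric plexus strips from male Hartley guinea pigs (250–500 g), in oxygenated Krebs at 37 °C under 1 g tension. Transmural stimulation at 0.1 Hz, 0.4-ms pulses, supramaximal voltage. IC50 from Hill fit of mean data from at least four tissues.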

Peptide text beside a SMILES is read from it.

Mu-type opioid receptor (Rattus norvegicus, UniProt P33535), sequence (P33535 whole entry): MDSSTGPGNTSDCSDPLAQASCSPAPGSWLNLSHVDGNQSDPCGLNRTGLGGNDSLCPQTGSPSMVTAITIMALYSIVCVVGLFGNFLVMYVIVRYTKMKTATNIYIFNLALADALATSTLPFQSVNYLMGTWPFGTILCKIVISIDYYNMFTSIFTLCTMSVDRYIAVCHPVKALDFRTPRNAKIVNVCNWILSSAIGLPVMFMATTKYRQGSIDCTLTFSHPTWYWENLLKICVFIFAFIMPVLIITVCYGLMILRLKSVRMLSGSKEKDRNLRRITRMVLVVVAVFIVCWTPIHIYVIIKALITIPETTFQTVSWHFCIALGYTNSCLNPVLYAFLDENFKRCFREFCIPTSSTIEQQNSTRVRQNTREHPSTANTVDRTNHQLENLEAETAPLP
Delta-type opioid receptor (Mus musculus, UniProt P32300), sequence (P32300 whole entry): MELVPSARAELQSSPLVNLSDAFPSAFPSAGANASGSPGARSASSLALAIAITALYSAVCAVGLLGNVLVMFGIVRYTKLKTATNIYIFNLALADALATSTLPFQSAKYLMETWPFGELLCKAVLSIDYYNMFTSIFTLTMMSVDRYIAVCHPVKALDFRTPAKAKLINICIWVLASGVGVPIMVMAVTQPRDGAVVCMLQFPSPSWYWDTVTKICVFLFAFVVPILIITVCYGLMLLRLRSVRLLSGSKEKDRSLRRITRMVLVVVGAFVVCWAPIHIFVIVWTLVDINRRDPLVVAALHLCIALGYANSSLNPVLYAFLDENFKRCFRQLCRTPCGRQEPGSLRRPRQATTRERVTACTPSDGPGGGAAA

For the compound `CC1(C)SSC(C)(C)[C@@H](NC(=O)[C@@H](N)Cc2ccc(O)cc2)C(=O)NCC(=O)N[C@@H](Cc2ccc(F)cc2)C(=O)N[C@@H]1C(=O)N[C@@H](Cc1ccccc1)C(=O)O`, the IC50 at Mu-type opioid receptor [1] was 1650 nM; in experiment [2] it was 0.43 nM; in experiment [3], 0.016 nM; on Mu-type opioid receptor [4] it was 740 nM.

Turning to `CC1(C)SSC(C)(C)[C@@H](NC(=O)[C@@H](N)Cc2ccc(O)cc2)C(=O)NCC(=O)N[C@@H](Cc2ccccc2)C(=O)N[C@@H]1C(=O)N[C@@H](Cc1ccccc1)C(=O)O`, the IC50 on Mu-type opioid receptor [1] is 11400 nM; in experiment [2], 4 nM; in experiment [3], 1.89 nM; against Mu-type opioid receptor [4], 5800 nM.

On to `CC1(C)SSC(C)(C)[C@@H](NC(=O)[C@@H](N)Cc2ccc(O)cc2)C(=O)NCC(=O)N[C@@H](Cc2ccc(Br)cc2)C(=O)N[C@@H]1C(=O)N[C@@H](Cc1ccccc1)C(=O)O`, for which the IC50 turned out to be 4200 nM on Mu-type opioid receptor [1], 0.2 nM in experiment [2], 0.18 nM in experiment [3] and 3400 nM against Mu-type opioid receptor [4].

In the case of `CC1(C)SSC(C)(C)[C@@H](NC(=O)[C@@H](N)Cc2ccc(O)cc2)C(=O)NCC(=O)N[C@@H](Cc2ccc(Cl)cc2)C(=O)N[C@@H]1C(=O)N[C@@H](Cc1ccccc1)C(=O)O`, the IC50 was determined as 1700 nM on Mu-type opioid receptor [1], 0.4 nM in experiment [2], 0.17 nM in experiment [3] and 420 nM at Mu-type opioid receptor [4].

Turning to `CC1(C)SSC(C)(C)[C@@H](NC(=O)[C@@H](N)Cc2ccc(O)cc2)C(=O)NCC(=O)N[C@@H](Cc2ccc(I)cc2)C(=O)N[C@@H]1C(=O)N[C@@H](Cc1ccccc1)C(=O)O`, the IC50 at Mu-type opioid receptor [1] is 7300 nM; in experiment [2], 0.47 nM; in experiment [3] it was 0.8 nM; against Mu-type opioid receptor [4] it was 8700 nM.

In turn, `CC1(C)SSC[C@@H](C(=O)N[C@@H](Cc2ccccc2)C(=O)O)NC(=O)[C@H](Cc2ccccc2)NC(=O)CNC(=O)[C@@H]1NC(=O)[C@@H](N)Cc1ccc(O)cc1` (HELM PEPTIDE1{Y.[CC(C)(S[*:3])[C@@H](N[*:1])C(=O)[*:2]].G.F.C.F}$PEPTIDE1,PEPTIDE1,2:R3-5:R3$$$V2.0) yielded a 50% inhibitory concentration (IC50) against Mu-type opioid receptor [4] of 83 nM.

The record behind these values is ChEMBL document CHEMBL1130249, “Cyclic enkephalin analogues with exceptional potency and selectivity for delta-opioid receptors” (J Med Chem, 1997).
